Test results from ChEMBL document CHEMBL4392865, “Indole Diterpenoids from an Endophytic Penicillium sp” (J Nat Prod, 2019).

How the values were obtained:
[1] = tested on: A2780; experiment: Cytotoxicity against human A2780 cells assessed as reduction in cell viability incubated for 72 hrs by MTT assay; type: functional, cell-based
[2] = tested on: L5178Y; experiment: Cytotoxicity against mouse L5178Y cells assessed as reduction in cell viability incubated for 72 hrs by MTT assay; type: functional, cell-based
Method in brief: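 Murine L5178Y lymphoma cells were the cells tested, with kahalalide F run in parallel as the positive control. The read-out was IC50.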

[3] = tested on: HEK293; experiment: Cytotoxicity against HEK293 cells assessed as reduction in cell viability incubated for 72 hrs by MTT assay; type: cell-based; settings: Homo sapiens, HEK293, 72 h
[4] = Selectivity index, ratio of IC50 for HEK293 cells to IC50 for human A2780 cells; type: toxicity; settings: HEK293 cells versus A2780 cells, read-out: Ratio IC50
Method in brief: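 Selectivity index is the IC50 against HEK-293 cells divided by the IC50 against A2780 ovarian cancer cells, each from this paper's cytotoxicity testing.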

[5] = tested on: J82; experiment: Cytotoxicity against human J82 cells assessed as reduction in cell viability incubated for 72 hrs by high content analysis based fluorescent live/dead assay; type: functional
Method in brief: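 J82 bladder cancer cells were analysed by fluorescent live/dead staining. An imaging system gave direct counts of live and dead cells, and IC50 values were derived from these counts.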

[6] = Mus musculus, L5178Y, 72 h, read-out: IC50
[7] = Homo sapiens, A2780, 72 h, read-out: IC50
[8] = Homo sapiens, J82, 72 h, read-out: IC50

## CC(C)=CCc1ccc2[nH]c3c(c2c1)C[C@@H]1CC[C@@]2(O)C4=CC(=O)[C@@H](C(C)(C)O)O[C@H]4CC[C@]2(C)[C@@]31C
[1]; a2780
  IC50: Not Active
[2]; [6]
  IC50: 12.9 µM

## CC(C)(O)[C@H]1O[C@@]2(O)CC[C@@]3(C)[C@@H](CC[C@H]4Cc5c([nH]c6ccccc56)[C@@]43C)C2=CC1=O
[1]; a2780
  IC50: Not Active
[3]
  IC50: 39.8 µM
[2]; [6]
  IC50: 6.2 µM

## CC1(C)CC2=C(Cc3cc4c5c([nH]c4cc32)[C@@]2(C)[C@@H](CC[C@@]3(O)C4=CC(=O)[C@@H](C(C)(C)O)OC4=CC[C@@]32C)C5)C(C)(C)O1
[4]
  selectivity ratio: 4.8
[1]; [7]
  IC50: 7.8 µM
[3]
  IC50: 37.4 µM
[5]; [8]
  IC50: 31.7 µM
[2]; [6]
  IC50: 8.1 µM

## CC1(C)CC2=C(Cc3cc4c(cc32)NC(=O)[C@@]2(C)[C@@H](CC[C@@]3(O)C5=CC(=O)[C@@H](C(C)(C)O)O[C@H]5CC[C@@]32C)CC4=O)C(C)(C)O1
[4]
  selectivity ratio: 2.4
[1]; [7]
  IC50: 11.9 µM
[3]
  IC50: 28.3 µM
[5]; [8]
  IC50: 29.4 µM
[2]; [6]
  IC50: 7.6 µM

## CO[C@]12CC[C@@]3(C)[C@@](O)(CC[C@H]4Cc5c([nH]c6cc7c(cc56)CC5=C7CC(C)(C)OC5(C)C)[C@@]43C)C1=CC(=O)[C@@H](C(C)(C)O)O2
[1]; [7]
  IC50: 32.2 µM
[5]; [8]
  IC50: 96.7 µM
[2]; l5178y
  IC50: Not Active

## CC(C)(O)[C@H]1O[C@@]2(O)CC[C@@]3(C)C(=CC[C@H]4Cc5c([nH]c6ccccc56)[C@@]43C)C2=CC1=O
[1]; a2780
  IC50: Not Active
[3]
  IC50: 27.9 µM
[2]; [6]
  IC50: 5.3 µM

## CC(C)(O)[C@H]1O[C@H]2CC[C@@]3(C)[C@@H](CC[C@H]4Cc5c([nH]c6ccccc56)[C@@]43C)C2=C[C@H]1O
[1]; [7]
  IC50: 28.5 µM
[2]; l5178y
  IC50: Not Active

## CC1(C)O[C@@]23CC[C@@]4(C)C(=CC[C@H]5Cc6c([nH]c7ccccc67)[C@@]54C)C2=CC(=O)[C@@H]1O3
[4]
  selectivity ratio: 1.8
[1]; [7]
  IC50: 12.2 µM
[3]
  IC50: 21.7 µM
[5]; [8]
  IC50: 42.1 µM
[2]; [6]
  IC50: 5.3 µM

## CO[C@]12CC[C@@]3(C)[C@@](O)(CC[C@H]4Cc5c([nH]c6ccccc56)[C@@]43C)C1=CC(=O)[C@@H](C(C)(C)O)O2
[1]; [7]
  IC50: 12.2 µM
[5]; [8]
  IC50: 55.3 µM
[2]; l5178y
  IC50: Not Active

## CC1(C)CC2=C(Cc3cc4c5c([nH]c4cc32)[C@@]2(C)[C@@H](CC[C@@]3(O)C4=CC(=O)[C@@H](C(C)(C)O)O[C@H]4CC[C@@]32C)C5)C(C)(C)O1
[1]; [7]
  IC50: 12.8 µM
[2]; [6]
  IC50: 10.9 µM

## CO[C@]12CC[C@@]3(C)[C@@](O)(CC[C@H]4CC(=O)c5cc6c(cc5NC(=O)[C@@]43C)C3=C(C6)C(C)(C)OC(C)(C)C3)C1=CC(=O)[C@@H](C(C)(C)O)O2
[1]; [7]
  IC50: 19.4 µM
[5]; [8]
  IC50: 73 µM
[2]; l5178y
  IC50: Not Active

## CC(C)=CCc1ccc2[nH]c3c(c2c1)C[C@@H]1CC[C@@]2(O)C4=CC(=O)[C@@H]5O[C@@]4(CC[C@]2(C)[C@@]31C)OC5(C)C
[1]; [7]
  IC50: 19.8 µM
[2]; l5178y
  IC50: Not Active

## CC1(C)O[C@@]23CC[C@]4(C)c5cc6[nH]c7ccccc7c6cc5CC[C@H]4C2=CC(=O)[C@@H]1O3
[4]
  selectivity ratio: 3.3
[1]; [7]
  IC50: 8.7 µM
[3]
  IC50: 28.5 µM
[5]; [8]
  IC50: 40.6 µM
[2]; [6]
  IC50: 3.6 µM

## CC1(C)CC2=C(Cc3cc(C(=O)C[C@@H]4CC[C@@]5(O)C6=CC(=O)[C@@H](C(C)(C)O)O[C@H]6CC[C@]5(C)[C@@]4(C)C(=O)O)c(N)cc32)C(C)(C)O1
[1]; [7]
  IC50: 51.5 µM
[5]; j82
  IC50: Not Active
[2]; l5178y
  IC50: Not Active

## CC(C)(O)[C@H]1O[C@H]2CC[C@@]3(C)[C@@H](CC[C@H]4Cc5c([nH]c6ccccc56)[C@@]43C)C2=CC1=O [DEHYDROXYPAXILLINE]
[1]; [7]
  IC50: 17.1 µM
[2]; l5178y
  IC50: Not Active

## CC(C)=CCC[C@]1(C)[C@@H](O)CC[C@@]2(C)[C@H]1CC[C@H]1Cc3c([nH]c4ccccc34)[C@@]12C [EMINDOLE SB]
[4]
  selectivity ratio: 5.4
[1]; [7]
  IC50: 8.2 µM
[3]
  IC50: 44.6 µM
[2]; [6]
  IC50: 18.3 µM

## CC(C)(O)[C@@H]1CC[C@]2(C)[C@H](CC[C@@]3(C)[C@H]2CC[C@H]2Cc4c([nH]c5ccccc45)[C@@]23C)O1 [PASPALINE]
[4]
  selectivity ratio: 8.1
[1]; [7]
  IC50: 5.3 µM
[3]
  IC50: 43 µM
[2]; l5178y
  IC50: Not Active
